For data set [1], the system named is Staphylococcus aureus. Put plainly: Antimicrobial activity against Staphylococcus aureus clinical isolates from Liberec regional hospital assessed as reduction in bacterial growth after 20 hrs by […]. In kind it is functional. The procedure, abridged:
(§1)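 Broth microdilution in LB (YPG for C. albicans) with 2-fold serial dilutions, final 0.1–100 μM. Mid-log cells grown 3–5 h at 37 °C were added at about 5 × 10^5 cfu/mL, then incubated 20 h at 37 °C with shaking. A540 was read every 15 min to build growth curves. Medium with cells served as growth control; at least three runs in duplicate.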

Data set [2] concerns Pseudomonas aeruginosa. Put plainly: Antimicrobial activity against Pseudomonas aeruginosa clinical isolates assessed as reduction in bacterial growth after 20 hrs by […]. In kind it is functional. The procedure, abridged: as §1
Data set [3] has as its system Staphylococcus aureus. Put plainly: Antimicrobial activity against Staphylococcus aureus clinical isolates from university hospital in Motol assessed as reduction in bacterial growth after 20 hrs by drop diffusion test. In kind it is functional.
The subject of data set [4] is Pseudomonas aeruginosa. Kind of data set: Antimicrobial activity against Pseudomonas aeruginosa clinical isolates assessed as FIC index in presence of tetracycline after 20 hrs by drop diffusion test. In kind it is functional.
Data set [5] deals with Staphylococcus epidermidis. Put plainly: Antimicrobial activity against Staphylococcus epidermidis assessed as reduction in bacterial growth after 20 hrs by broth microdilution assay. (In general: Dilution methods test growth across graded concentrations, often in twofold steps.)
The subject of data set [6] is Pseudomonas aeruginosa. Put plainly: Antimicrobial activity against Pseudomonas aeruginosa 5482 assessed as reduction in bacterial growth after 20 hrs […]. In kind it is functional. To be noted: Pseudomonas aeruginosa, 5482, 20 h. The method in brief: as §1
A further data set has as its system Escherichia coli. Kind of data set: Antimicrobial activity against Escherichia coli assessed as reduction in bacterial growth after 20 hrs by […]. In kind it is functional. The procedure, abridged:
as §1

In data set [7] the test system is Staphylococcus aureus. Kind of data set: Antimicrobial activity against Staphylococcus aureus clinical isolates assessed as FIC index in presence of amoxicillin after 20 hrs by drop diffusion test. In kind it is functional.
For a further data set, the system named is Bacillus subtilis. Put plainly: Antimicrobial activity against Bacillus subtilis assessed as reduction in bacterial growth after 20 hrs by […]. In kind it is functional. The method in brief: as §1
The subject of data set [8] is Pseudomonas aeruginosa. Put plainly: Antimicrobial activity against Pseudomonas aeruginosa clinical isolates assessed as FIC index in presence of rifampicin after 20 hrs by drop diffusion test. In kind it is functional.
Another data set deals with Micrococcus luteus. Put plainly: Antimicrobial activity against Micrococcus luteus assessed as reduction in bacterial growth after 20 hrs by […]. In kind it is functional. The procedure, abridged:
as §1

In data set [9] the test system is Staphylococcus aureus. Put plainly: Antimicrobial activity against Staphylococcus aureus 6271 assessed as reduction in bacterial growth after 20 hrs by broth microdilution assay. To be noted: Staphylococcus aureus, 6271, 20 h.
Another data set deals with Candida albicans. Kind of data set: Antifungal activity against Candida albicans assessed as reduction in fungal growth after 20 hrs by […]. In kind it is functional. The method in brief:
as §1

Data set [10] is described as follows: Hemolytic activity in human type RBC after 1 hr. In kind it is ADME, cell-based, Erythrocyte. To be noted: red blood cells (erythrocytes), read-out: LC50. The procedure, abridged:
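Peptides at 2.5–400 μM were incubated with a 4% suspension of human erythrocytes in physiological solution for 1 h at 37 °C, then centrifuged at 250g for 5 min; supernatant A540 was read. Saline-treated cells gave 0% lysis and 0.2% Triton X-100 gave 100%. LC50 is the concentration lysing 50% of cells; duplicates in at least two independent experiments.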

Data set [11] concerns Staphylococcus aureus. Kind of data set: Antimicrobial activity against Staphylococcus aureus clinical isolates from Liberec regional hospital assessed as reduction in bacterial growth after 20 hrs by broth microdilution assay.

≈ marks a conversion by molar mass, not a printed value. Non-standard residues stand in square brackets, D forms with d. Residues, ends and D or L forms follow the SMILES beside them. ξ: configuration not given here. ξNle = CCCCC(N)C(=O)O Where only a bound is given, the exact number is not on record here.

In general, MIC refers to the lowest concentration that inhibits growth of the organism. Regarding H-GILSKLLKKLKKIIAK-NH2, the MIC in the data set on Staphylococcus aureus [1] came to 5.9 µM; with Pseudomonas aeruginosa [2], 8.5 µM; in the data set with Staphylococcus aureus [3], 10 µM; in data set [5], 1.8 µM; in the data set with Pseudomonas aeruginosa [6] it was 4.5 µM; in the data set on Escherichia coli it was 18 µM. The minimum inhibitory concentration (MIC) in the data set with Bacillus subtilis is at most 7 µM; in the data set with Micrococcus luteus, at most 3 µM; in the data set on Staphylococcus aureus [9], 23 µM; in the data set on Candida albicans, 45 µM. In addition, the “fractional inhibitory concentration index (FICI)” value in the data set on Pseudomonas aeruginosa [4] is on record as 0.65; with Staphylococcus aureus [7] it was 0.33; in the data set on Pseudomonas aeruginosa [8] it was 0.34. Besides, the HC50 at 1 h in data set [10] was above 400 µM.

As for `CCCCC(NC(=O)[C@H](CC(C)C)NC(=O)[C@H](CO)NC(=O)[C@H](CO)NC(=O)C(CCCC)NC(=O)[C@@H](NC(=O)CN)[C@@H](C)CC)C(=O)N[C@@H](CCCCN)C(=O)N[C@@H](CCCCN)C(=O)N[C@@H](CC(C)C)C(=O)N[C@@H](CCCCN)C(=O)N[C@@H](CCCCN)C(=O)N[C@H](C(=O)N[C@H](C(=O)N[C@@H](C)C(N)=O)[C@@H](C)CC)[C@@H](C)CC` (stereo not given in full) (H-GI[ξNle]SSL[ξNle]KKLKKIIA-NH2), the MIC worked out at 4 µM (≈ 6.5 µg/mL) in the data set with Staphylococcus aureus [1]; 7.9 µM (≈ 12.8 µg/mL) in the data set with Pseudomonas aeruginosa [2]; 6.7 µM (≈ 10.9 µg/mL) in the data set on Staphylococcus aureus [3]; 2.5 µM (≈ 4.06 µg/mL) in [5]; 4 µM (≈ 6.5 µg/mL) in the data set on Pseudomonas aeruginosa [6]; 10 µM (≈ 16.2 µg/mL) with Escherichia coli. Further, the MIC was at most 7 µM in the data set with Bacillus subtilis, at most 3 µM with Micrococcus luteus, 13 µM (≈ 21.1 µg/mL) in the data set with Staphylococcus aureus [9] and 10 µM (≈ 16.2 µg/mL) in the data set on Candida albicans. The entries for the “fractional inhibitory concentration index (FICI)” value in the data set with Pseudomonas aeruginosa [4], with Staphylococcus aureus [7] and in the data set with Pseudomonas aeruginosa [8] were 0.58, 0.55 and 0.93, respectively. Moreover, the HC50 at 1 h in data set [10] amounted to 373 µM.

Consider H-GILSSWLKKLKKIIAK-NH2, for which the MIC in the data set on Staphylococcus aureus [1] is 6.6 µM; in the data set with Pseudomonas aeruginosa [2], 5.9 µM; in the data set on Staphylococcus aureus [3], 16 µM; in [5] it was 2 µM; with Pseudomonas aeruginosa [6] it was 4 µM; in the data set on Escherichia coli, 11 µM. Further, the MIC in the data set with Bacillus subtilis was at most 7 µM; in the data set on Micrococcus luteus, at most 3 µM; in the data set with Staphylococcus aureus [9] it was 16 µM; in the data set on Candida albicans it was 17 µM. Also, the figures for the “fractional inhibitory concentration index (FICI)” value in the data set on Pseudomonas aeruginosa [4], with Staphylococcus aureus [7] and in the data set with Pseudomonas aeruginosa [8] were 0.65, 0.37 and 0.4, respectively. Further, the HC50 at 1 h in data set [10] was above 400 µM.

For the compound H-KILSSLLKKLKKIIAK-NH2, the minimum inhibitory concentration (MIC) was determined as 5.5 µM in the data set on Staphylococcus aureus [1]; 16 µM in the data set with Pseudomonas aeruginosa [2]; 10 µM with Staphylococcus aureus [3]; 1.4 µM in [5]; 5 µM in the data set on Pseudomonas aeruginosa [6]; 16 µM in the data set with Escherichia coli. Also, the minimum inhibitory concentration (MIC) is at most 7 µM in the data set on Bacillus subtilis, at most 3 µM with Micrococcus luteus, 32 µM in the data set with Staphylococcus aureus [9] and 25 µM in the data set with Candida albicans. Besides, the results for the “fractional inhibitory concentration index (FICI)” value in the data set with Pseudomonas aeruginosa [4], in the data set on Staphylococcus aureus [7] and in the data set on Pseudomonas aeruginosa [8] were 0.71, 0.29 and 0.26, respectively. The HC50 at 1 h in data set [10] came out at 364 µM.

For the compound H-GIMSSLMKKLAKIIAK-NH2, the minimum inhibitory concentration (MIC) turned out to be 9.3 µM in the data set with Pseudomonas aeruginosa [2]; 5.2 µM in the data set with Staphylococcus aureus [11]; 10 µM in the data set on Staphylococcus aureus [3]; 5 µM in data set [5]; 4.5 µM with Pseudomonas aeruginosa [6]; 3.7 µM in the data set with Escherichia coli. The minimum inhibitory concentration (MIC) with Bacillus subtilis was at most 7 µM; in the data set on Micrococcus luteus it was at most 3 µM; in the data set with Staphylococcus aureus [9], 9 µM; in the data set with Candida albicans it was 11 µM. Further, the “fractional inhibitory concentration index (FICI)” value worked out at 0.79 with Pseudomonas aeruginosa [4], 0.5 with Staphylococcus aureus [7] and 0.43 in the data set with Pseudomonas aeruginosa [8]. The HC50 at 1 h in data set [10] was 88 µM.

The record behind these values is ChEMBL document CHEMBL4477183, “Antimicrobial Peptide from the Wild Bee Hylaeus signatus Venom and Its Analogues: Structure-Activity Study and Synergistic Effect with Antibiotics” (J Nat Prod, 2016).
